ChEMBL document CHEMBL1125014, “Synthesis and structure-activity relationships of new 9-N-alkyl derivatives of 9(S)-erythromycylamine” (1990)
Converted amounts (≈) assume the structure as drawn.

Tests used:
Type in all cases: functional
[1] = tested on: Staphylococcus epidermidis; test: microbe, parasite or virus in culture
[2] = tested on: Staphylococcus aureus; test: MIC value measured against staphylococcus aureus X1
[3] = tested on: Haemophilus influenzae; test: MIC value was measured against haemophilus influenzae CL
[4] = tested on: Streptococcus pyogenes; test: MIC value measured against streptococcus pyogenes C203
[5] = tested on: Haemophilus influenzae; test: MIC value was measured against haemophilus influenzae.
Method in brief: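 Susceptibility determined by standard agar-dilution method against a panel of bacterial strains.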

[6] = tested on: Streptococcus pneumoniae; test: Effective dose against mice infected with streptococcus pneumoniae after peroral administration (in vivo); settings: in Mus musculus, po
[7] = tested on: Streptococcus pneumoniae; test: MIC value measured against streptococcus pneumoniae Park1
[8] = tested on: Staphylococcus aureus; test: Effective dose against mice infected with Staphylococcus aureus after peroral administration (in vivo); settings: in Mus musculus, po
[9] = tested on: Streptococcus pyogenes; test: Effective dose against mice infected with streptococcus pyogenes after peroral administration (in vivo); settings: in Mus musculus, po

Row | Compound | MIC [1] | MIC [2] | MIC [3] | MIC [4] | MIC [5] | ED50 [6] | MIC [7] | ED50 [8] | ED50 [9]
1 | C=CCCCCCCCCCN[C@@H]1[C@H](C)[C@@H](O)[C@](C)(O)[C@@H](CC)OC(=O)[C@H](C)[C@@H](OC2CC(C)(OC)C(O)C(C)O2)[C@H](C)[C@@H](OC2OC(C)CC(N(C)C)C2O)[C@](C)(O)C[C@H]1C (stereo partly drawn) | 1 µg/mL (≈ 1.13 µM) | 2 µg/mL (≈ 2.25 µM) | 2 µg/mL (≈ 2.25 µM) | 1 µg/mL (≈ 1.13 µM) | 2 µg/mL (≈ 2.25 µM) |  |  |  | 
2 | CC[C@H]1OC(=O)[C@H](C)[C@@H](OC2CC(C)(OC)C(O)C(C)O2)[C@H](C)[C@@H](OC2OC(C)CC(N(C)C)C2O)[C@](C)(O)C[C@@H](C)[C@H](NCCCCCO)[C@H](C)[C@@H](O)[C@]1(C)O (stereo partly drawn) | 0.5 µg/mL (≈ 0.609 µM) | 0.5 µg/mL (≈ 0.609 µM) | 2 µg/mL (≈ 2.44 µM) | 0.008 µg/mL (≈ 0.00974 µM) | 2 µg/mL (≈ 2.44 µM) | > 50 mg/kg | 0.008 µg/mL (≈ 0.00974 µM) | > 50 mg/kg | 43 mg/kg
3 | CCCCN[C@@H]1[C@H](C)[C@@H](O)[C@](C)(O)[C@@H](CC)OC(=O)[C@H](C)[C@@H](OC2CC(C)(OC)C(O)C(C)O2)[C@H](C)[C@@H](OC2OC(C)CC(N(C)C)C2O)[C@](C)(O)C[C@H]1C (stereo partly drawn) | 0.25 µg/mL (≈ 0.316 µM) | 0.25 µg/mL (≈ 0.316 µM) | 1 µg/mL (≈ 1.26 µM) | 0.06 µg/mL (≈ 0.0758 µM) | 1 µg/mL (≈ 1.26 µM) | 13 mg/kg | 0.015 µg/mL (≈ 0.019 µM) | 15 mg/kg | 13 mg/kg
4 | CC[C@H]1OC(=O)[C@H](C)[C@@H](OC2CC(C)(OC)C(O)C(C)O2)[C@H](C)[C@@H](OC2OC(C)CC(N(C)C)C2O)[C@](C)(O)C[C@@H](C)[C@H](NC(C)C)[C@H](C)[C@@H](O)[C@]1(C)O (stereo partly drawn) | 0.5 µg/mL (≈ 0.643 µM) | 1 µg/mL (≈ 1.29 µM) | 2 µg/mL (≈ 2.57 µM) | 0.25 µg/mL (≈ 0.322 µM) | 2 µg/mL (≈ 2.57 µM) | 13 mg/kg | 0.12 µg/mL (≈ 0.154 µM) | 32 mg/kg | 13 mg/kg
5 | CCCCCCCCCCN[C@@H]1[C@H](C)[C@@H](O)[C@](C)(O)[C@@H](CC)OC(=O)[C@H](C)[C@@H](OC2CC(C)(OC)C(O)C(C)O2)[C@H](C)[C@@H](OC2OC(C)CC(N(C)C)C2O)[C@](C)(O)C[C@H]1C (stereo partly drawn) | 1 µg/mL (≈ 1.14 µM) | 1 µg/mL (≈ 1.14 µM) | 2 µg/mL (≈ 2.29 µM) | 0.015 µg/mL (≈ 0.0171 µM) | 2 µg/mL (≈ 2.29 µM) | > 50 mg/kg | 0.015 µg/mL (≈ 0.0171 µM) | > 50 mg/kg | > 50 mg/kg
6 | CCCCCCCN[C@@H]1[C@H](C)[C@@H](O)[C@](C)(O)[C@@H](CC)OC(=O)[C@H](C)[C@@H](OC2CC(C)(OC)C(O)C(C)O2)[C@H](C)[C@@H](OC2OC(C)CC(N(C)C)C2O)[C@](C)(O)C[C@H]1C (stereo partly drawn) | 0.25 µg/mL (≈ 0.3 µM) | 0.25 µg/mL (≈ 0.3 µM) | 1 µg/mL (≈ 1.2 µM) | 0.015 µg/mL (≈ 0.018 µM) | 1 µg/mL (≈ 1.2 µM) | 33 mg/kg | 0.015 µg/mL (≈ 0.018 µM) | > 50 mg/kg | 31 mg/kg
7 | CC[C@H]1OC(=O)[C@H](C)[C@@H](OC2CC(C)(OC)C(O)C(C)O2)[C@H](C)[C@@H](OC2OC(C)CC(N(C)C)C2O)[C@](C)(O)C[C@@H](C)[C@H](NC2CCCC2)[C@H](C)[C@@H](O)[C@]1(C)O (stereo partly drawn) | 0.5 µg/mL (≈ 0.623 µM) | 1 µg/mL (≈ 1.25 µM) | 2 µg/mL (≈ 2.49 µM) | 0.06 µg/mL (≈ 0.0747 µM) | 2 µg/mL (≈ 2.49 µM) | 4 mg/kg | 0.06 µg/mL (≈ 0.0747 µM) | 46 mg/kg | 4 mg/kg
8 | CCCCCCN[C@@H]1[C@H](C)[C@@H](O)[C@](C)(O)[C@@H](CC)OC(=O)[C@H](C)[C@@H](OC2CC(C)(OC)C(O)C(C)O2)[C@H](C)[C@@H](OC2OC(C)CC(N(C)C)C2O)[C@](C)(O)C[C@H]1C (stereo partly drawn) | 0.25 µg/mL (≈ 0.305 µM) | 1 µg/mL (≈ 1.22 µM) | 4 µg/mL (≈ 4.88 µM) | 0.12 µg/mL (≈ 0.146 µM) | 4 µg/mL (≈ 4.88 µM) | 14 mg/kg | 0.008 µg/mL (≈ 0.00977 µM) | 39 mg/kg | 18 mg/kg
9 | CC[C@H]1OC(=O)[C@H](C)[C@@H](OC2CC(C)(OC)C(O)C(C)O2)[C@H](C)[C@@H](OC2OC(C)CC(N(C)C)C2O)[C@](C)(O)C[C@@H](C)[C@H](N(C)C2CCCCC2)[C@H](C)[C@@H](O)[C@]1(C)O (stereo partly drawn) | 8 µg/mL (≈ 9.63 µM) | 16 µg/mL (≈ 19.3 µM) | 32 µg/mL (≈ 38.5 µM) | 1 µg/mL (≈ 1.2 µM) | 32 µg/mL (≈ 38.5 µM) | > 50 mg/kg | 0.12 µg/mL (≈ 0.144 µM) | > 50 mg/kg | > 50 mg/kg
10 | CCCCCCCCN[C@@H]1[C@H](C)[C@@H](O)[C@](C)(O)[C@@H](CC)OC(=O)[C@H](C)[C@@H](OC2CC(C)(OC)C(O)C(C)O2)[C@H](C)[C@@H](OC2OC(C)CC(N(C)C)C2O)[C@](C)(O)C[C@H]1C (stereo partly drawn) | 0.25 µg/mL (≈ 0.295 µM) | 0.5 µg/mL (≈ 0.59 µM) | 1 µg/mL (≈ 1.18 µM) | 0.015 µg/mL (≈ 0.0177 µM) | 1 µg/mL (≈ 1.18 µM) | 46 mg/kg | 0.015 µg/mL (≈ 0.0177 µM) | > 50 mg/kg | 23 mg/kg
11 | CCN[C@@H]1[C@H](C)[C@@H](O)[C@](C)(O)[C@@H](CC)OC(=O)[C@H](C)[C@@H](OC2CC(C)(OC)C(O)C(C)O2)[C@H](C)[C@@H](OC2OC(C)CC(N(C)C)C2O)[C@](C)(O)C[C@H]1C (stereo partly drawn) | 1 µg/mL (≈ 1.31 µM) | 1 µg/mL (≈ 1.31 µM) | 1 µg/mL (≈ 1.31 µM) | 0.12 µg/mL (≈ 0.157 µM) | 1 µg/mL (≈ 1.31 µM) | 13 mg/kg | 0.03 µg/mL (≈ 0.0393 µM) | 23 mg/kg | 13 mg/kg
12 | CC[C@H]1OC(=O)[C@H](C)[C@@H](OC2CC(C)(OC)C(O)C(C)O2)[C@H](C)[C@@H](OC2OC(C)CC(N(C)C)C2O)[C@](C)(O)C[C@@H](C)[C@H](N(C)C)[C@H](C)[C@@H](O)[C@]1(C)O (stereo partly drawn) | 2 µg/mL (≈ 2.62 µM) | 4 µg/mL (≈ 5.24 µM) | 2 µg/mL (≈ 2.62 µM) | 0.25 µg/mL (≈ 0.328 µM) | 2 µg/mL (≈ 2.62 µM) | 44 mg/kg |  | > 44 mg/kg | 22 mg/kg
